From ChEMBL document CHEMBL1909554, “Total synthesis and bioactivity of the marine alkaloid pityriacitrin and some of its derivatives” (Eur J Med Chem, 2011) come the findings set out here.

Each structure is given as a SMILES string. Calls of active or inactive are those of the source. The rule behind the calls is not given here. Where only a bound is given, the exact number is not on record here.

Assay [1] in a line: Cytotoxicity against human MDA231 cells […] by MTT assay. Conditions: MDA-MB-231. The assay is classed as functional, cell-based. An outline of the steps: (§1)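 MTT metabolic assay. Cells were exposed to compound continuously starting 18 h after setup, and survival was read at 96 h. IC50 is the concentration giving 50% growth inhibition relative to untreated cells. Values are means of three independent determinations.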
(In general: Formazan colour is commonly taken as a measure of viable cells.)

In another assay the test system is MCF7. Briefly: Cytotoxicity against human MCF7 cells […] by MTT assay. The assay is classed as functional, cell-based. A digest of the protocol:
as §1

In the next assay the test system is PC-3. Description: Cytotoxicity against human PC3 cells after 18 hrs by MTT assay. Conditions: PC-3, 96 h, in the assay text read “after 96 hrs” for “after 18 hrs”. The assay is classed as functional, cell-based. An outline of the steps:
as §1

Assay [2] deals with MDA-MB-231. Description: Induction of apoptosis in human MDA231 cells at 10 nM by annexin-V/7-AAD staining-based fluorescence assay. The assay is classed as functional. A digest of the protocol:
(§2)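 MDA-231 breast carcinoma cells were exposed to test compounds at 10, 20 or 50 µM, or to paclitaxel as reference at 10 or 50 nM. Results are expressed as percent apoptotic cells.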

The subject of assay [3] is MDA-MB-231. Description: Induction of apoptosis in human MDA231 cells at 50 nM by annexin-V/7-AAD staining-based fluorescence assay. Format: functional. A digest of the protocol:
as §2

For assay [4], the system named is MDA-MB-231. Briefly: Induction of apoptosis in human MDA231 cells at 20 uM by annexin-V/7-AAD staining-based fluorescence assay. The assay is classed as functional. A digest of the protocol: as §2
The target in assay [5] is Aurora kinase B (Homo sapiens) (UniProt Q96GD4). Description: Inhibition of human recombinant Aurora B at 10 uM after 4 hrs by Kinase-Glo luminescent assay. An outline of the steps:
(§3)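 Full-length human recombinant kinases were incubated in kinase buffer containing ATP and poly(Glu:Tyr) substrate, with or without compound at 10 µM final, for 4 h at room temperature. Remaining ATP was quantified by Kinase-Glo luminescence.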
In general terms: In Kinase-Glo more light means more ATP remaining.

Assay [6] deals with Epidermal growth factor receptor (Homo sapiens) (UniProt P00533). Description: Inhibition of human recombinant EGFR at 10 uM after 4 hrs by Kinase-Glo luminescent assay. A digest of the protocol:
as §3

In assay [7] the target is Dual specificity mitogen-activated protein kinase kinase 1 (Homo sapiens) (UniProt Q02750). Briefly: Inhibition of human recombinant MEK1 at 10 uM after 4 hrs by Kinase-Glo luminescent assay. A digest of the protocol: as §3
The target of assay [8] is Focal adhesion kinase 1 (Homo sapiens) (UniProt Q05397). Description: Inhibition of human recombinant FAK at 10 uM after 4 hrs by Kinase-Glo luminescent assay. An outline of the steps: as §3
Assay [9] has as its target Proto-oncogene tyrosine-protein kinase Src (Homo sapiens) (UniProt P12931). Briefly: Inhibition of human recombinant Src at 10 uM after 4 hrs by Kinase-Glo luminescent assay. An outline of the steps:
as §3

Assay [10] has as its system MDA-MB-231. Briefly: Induction of necrosis in human MDA231 cells at 50 uM by annexin-V/7-AAD staining-based fluorescence assay. Format: functional, cell-based.
Assay [11] concerns MDA-MB-231. Briefly: Induction of apoptosis in human MDA231 cells by annexin-V/7-AAD staining-based fluorescence assay. The assay is classed as functional, cell-based.
In assay [12] the test system is MDA-MB-231. Description: Induction of apoptosis in human MDA231 cells at 50 uM by annexin-V/7-AAD staining-based fluorescence assay. Format: functional. An outline of the steps: as §2

Sequence of Epidermal growth factor receptor (Homo sapiens) (P00533 whole entry): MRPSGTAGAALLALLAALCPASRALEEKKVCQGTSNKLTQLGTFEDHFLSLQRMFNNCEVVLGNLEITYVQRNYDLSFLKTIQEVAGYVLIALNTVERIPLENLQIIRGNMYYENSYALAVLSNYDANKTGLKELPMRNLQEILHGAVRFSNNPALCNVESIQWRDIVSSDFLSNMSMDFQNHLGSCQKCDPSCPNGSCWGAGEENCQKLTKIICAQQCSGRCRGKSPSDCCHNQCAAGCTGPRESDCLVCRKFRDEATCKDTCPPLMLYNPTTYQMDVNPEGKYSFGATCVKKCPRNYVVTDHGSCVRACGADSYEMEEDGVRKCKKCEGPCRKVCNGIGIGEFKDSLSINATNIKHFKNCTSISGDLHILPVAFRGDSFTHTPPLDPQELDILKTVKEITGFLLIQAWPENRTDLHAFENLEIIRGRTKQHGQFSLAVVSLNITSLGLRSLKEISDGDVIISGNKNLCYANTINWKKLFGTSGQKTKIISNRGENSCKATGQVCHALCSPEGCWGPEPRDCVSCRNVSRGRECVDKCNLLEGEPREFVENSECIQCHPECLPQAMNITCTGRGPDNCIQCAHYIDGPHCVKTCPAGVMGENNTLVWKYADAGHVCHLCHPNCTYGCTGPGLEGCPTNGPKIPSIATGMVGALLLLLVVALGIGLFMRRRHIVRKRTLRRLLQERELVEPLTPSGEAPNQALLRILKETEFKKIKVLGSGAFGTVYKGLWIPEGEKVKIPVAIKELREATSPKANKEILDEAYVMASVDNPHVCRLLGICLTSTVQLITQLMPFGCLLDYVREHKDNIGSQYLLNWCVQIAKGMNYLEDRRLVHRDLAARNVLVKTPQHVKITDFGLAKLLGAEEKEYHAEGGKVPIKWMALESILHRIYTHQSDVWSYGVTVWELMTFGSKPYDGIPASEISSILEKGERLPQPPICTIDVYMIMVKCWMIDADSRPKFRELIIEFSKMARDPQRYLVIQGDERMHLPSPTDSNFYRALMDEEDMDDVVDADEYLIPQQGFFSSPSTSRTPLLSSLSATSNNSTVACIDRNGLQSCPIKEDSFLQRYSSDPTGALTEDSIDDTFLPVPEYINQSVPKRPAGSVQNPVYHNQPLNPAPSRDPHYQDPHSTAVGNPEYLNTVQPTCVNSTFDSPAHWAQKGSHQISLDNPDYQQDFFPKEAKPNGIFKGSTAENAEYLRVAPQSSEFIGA
Sequence of Proto-oncogene tyrosine-protein kinase Src (Homo sapiens) (P12931 2-536 limits assumed): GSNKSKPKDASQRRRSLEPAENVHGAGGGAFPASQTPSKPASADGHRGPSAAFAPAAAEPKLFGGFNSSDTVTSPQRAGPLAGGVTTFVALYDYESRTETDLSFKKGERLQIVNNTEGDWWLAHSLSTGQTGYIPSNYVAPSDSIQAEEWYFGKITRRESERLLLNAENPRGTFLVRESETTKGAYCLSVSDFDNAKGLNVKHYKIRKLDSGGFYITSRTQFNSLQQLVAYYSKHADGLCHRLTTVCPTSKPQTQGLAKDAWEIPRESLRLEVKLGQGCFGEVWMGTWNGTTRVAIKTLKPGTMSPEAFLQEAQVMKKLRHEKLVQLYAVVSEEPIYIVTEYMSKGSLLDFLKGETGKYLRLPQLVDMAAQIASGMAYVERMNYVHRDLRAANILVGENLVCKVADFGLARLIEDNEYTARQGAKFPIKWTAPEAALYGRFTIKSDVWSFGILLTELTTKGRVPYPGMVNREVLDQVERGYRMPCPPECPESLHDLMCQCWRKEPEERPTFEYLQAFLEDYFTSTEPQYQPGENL
Sequence of Aurora kinase B (Homo sapiens) (Q96GD4 whole entry): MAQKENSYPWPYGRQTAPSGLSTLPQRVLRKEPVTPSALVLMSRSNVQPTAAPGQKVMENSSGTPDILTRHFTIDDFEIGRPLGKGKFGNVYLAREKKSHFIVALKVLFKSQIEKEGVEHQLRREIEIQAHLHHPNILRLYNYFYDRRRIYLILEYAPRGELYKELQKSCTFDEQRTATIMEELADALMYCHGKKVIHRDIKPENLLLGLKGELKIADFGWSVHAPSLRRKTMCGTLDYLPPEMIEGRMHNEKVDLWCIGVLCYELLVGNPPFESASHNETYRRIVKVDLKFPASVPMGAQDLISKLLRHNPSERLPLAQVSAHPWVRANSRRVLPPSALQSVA
Sequence of Focal adhesion kinase 1 (Homo sapiens) (Q05397 2-1052 limits assumed): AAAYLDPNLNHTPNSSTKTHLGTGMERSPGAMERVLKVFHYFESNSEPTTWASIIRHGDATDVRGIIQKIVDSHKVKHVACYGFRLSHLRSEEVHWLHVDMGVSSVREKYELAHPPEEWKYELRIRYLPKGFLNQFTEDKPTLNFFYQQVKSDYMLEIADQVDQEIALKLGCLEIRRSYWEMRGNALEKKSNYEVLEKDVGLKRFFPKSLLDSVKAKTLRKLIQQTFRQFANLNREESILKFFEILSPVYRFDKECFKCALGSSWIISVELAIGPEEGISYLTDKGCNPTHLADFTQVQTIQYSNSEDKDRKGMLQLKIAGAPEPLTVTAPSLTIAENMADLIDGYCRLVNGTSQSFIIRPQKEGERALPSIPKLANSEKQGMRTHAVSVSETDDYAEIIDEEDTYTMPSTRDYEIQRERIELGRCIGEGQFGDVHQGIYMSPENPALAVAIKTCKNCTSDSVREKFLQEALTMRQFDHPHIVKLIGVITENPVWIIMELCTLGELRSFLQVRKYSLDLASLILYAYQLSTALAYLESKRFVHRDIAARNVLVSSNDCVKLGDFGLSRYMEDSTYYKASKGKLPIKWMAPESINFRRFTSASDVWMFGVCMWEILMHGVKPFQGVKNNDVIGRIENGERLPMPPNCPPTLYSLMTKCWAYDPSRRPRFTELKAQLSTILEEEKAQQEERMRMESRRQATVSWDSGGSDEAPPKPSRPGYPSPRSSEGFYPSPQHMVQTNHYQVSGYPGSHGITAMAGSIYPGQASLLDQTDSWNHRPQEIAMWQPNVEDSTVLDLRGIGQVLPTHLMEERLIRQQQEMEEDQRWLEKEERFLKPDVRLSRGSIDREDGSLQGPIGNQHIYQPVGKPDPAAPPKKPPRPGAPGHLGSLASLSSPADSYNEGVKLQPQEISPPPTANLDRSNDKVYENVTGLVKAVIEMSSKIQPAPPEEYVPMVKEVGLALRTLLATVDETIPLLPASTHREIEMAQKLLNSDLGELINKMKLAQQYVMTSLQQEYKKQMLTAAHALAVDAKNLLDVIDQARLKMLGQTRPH
Sequence of Dual specificity mitogen-activated protein kinase kinase 1 (Homo sapiens) (Q02750 whole entry): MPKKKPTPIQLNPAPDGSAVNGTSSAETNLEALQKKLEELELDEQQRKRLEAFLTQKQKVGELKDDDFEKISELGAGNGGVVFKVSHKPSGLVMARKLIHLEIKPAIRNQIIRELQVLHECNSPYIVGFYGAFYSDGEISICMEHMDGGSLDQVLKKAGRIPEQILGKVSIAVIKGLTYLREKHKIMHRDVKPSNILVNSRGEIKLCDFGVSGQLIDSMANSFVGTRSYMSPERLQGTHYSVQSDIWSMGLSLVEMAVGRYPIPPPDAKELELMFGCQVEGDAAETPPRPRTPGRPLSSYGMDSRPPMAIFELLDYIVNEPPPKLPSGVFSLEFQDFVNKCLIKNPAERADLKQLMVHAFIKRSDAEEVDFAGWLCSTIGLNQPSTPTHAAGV

Consider `NCCCCNC(=O)c1cc2c([nH]c3ccc(O)cc32)c(C(=O)c2c[nH]c3ccccc23)n1`, for which, in [1], the IC50 (usually the midpoint of a concentration-inhibition curve) came out at 8.7 µM.

With `COc1ccc2[nH]cc(C(=O)c3nc(C(=O)O)cc4c3[nH]c3ccccc34)c2c1`, the figures for the IC50 (with MCF7; in assay [1]; with PC-3) were 3.4 µM, 12.1 µM and 32.3 µM, respectively.

As for `COC(=O)c1cc2c([nH]c3ccccc32)c(C(=O)c2c[nH]c3ccccc23)n1`, in assay [1], the midpoint of inhibition, the IC50, lay at 12.6 µM.

With `COc1ccc2[nH]cc(C(=O)c3nccc4c3[nH]c3ccc(O)cc34)c2c1`, the figures for the IC50 (with MCF7; in assay [1]; with PC-3) were above 100 µM, 44.5 µM and above 100 µM, respectively.

As to `O=C(O)c1cc2c([nH]c3ccc(O)cc32)c(C(=O)c2c[nH]c3ccccc23)n1`, the IC50 in the assay on MCF7 was 79 µM; in assay [1] it was 42 µM; with PC-3 it was 57.9 µM.

As for `CN(C)CCNC(=O)c1cc2c([nH]c3ccc(O)cc32)c(C(=O)c2c[nH]c3ccccc23)n1`, in assay [1], the IC50 is 1.33 µM.

In the case of `CC(=O)O[C@H]1C(=O)[C@@]2(C)[C@H]([C@H](OC(=O)c3ccccc3)[C@]3(O)C[C@H](OC(=O)[C@H](O)[C@@H](NC(=O)c4ccccc4)c4ccccc4)C(C)=C1C3(C)C)[C@]1(OC(C)=O)CO[C@@H]1C[C@@H]2O` [PACLITAXEL], the Activity in the assay on MDA-MB-231 [2] amounted to 11.93%; with MDA-MB-231 [3], 17.23%.

Compound `CN(C)CCNC(=O)c1cc2c([nH]c3ccccc32)c(C(=O)c2c[nH]c3ccccc23)n1` showed an IC50 in assay [1] of 3.56 µM.

In the case of `O=C(c1c[nH]c2ccccc12)c1nccc2c1[nH]c1ccccc12`, the IC50 in the assay with MCF7 is above 100 µM; in assay [1], above 100 µM; in the assay on PC-3, 55.1 µM.

Take `COc1ccc2[nH]cc(C(=O)c3nccc4c3[nH]c3ccccc34)c2c1`: the IC50 worked out at 6.94 µM in the assay with MCF7, 18.8 µM in assay [1] and 49.9 µM in the assay with PC-3.

With `O=C(c1c[nH]c2ccc([N+](=O)[O-])cc12)c1nccc2c1[nH]c1ccc(O)cc12`, the IC50 (in the assay with MCF7; in assay [1]; with PC-3) was above 100 µM in each case.

In assay [1], `NCCNC(=O)c1cc2c([nH]c3ccccc32)c(C(=O)c2c[nH]c3ccccc23)n1` gave an IC50 of 12.6 µM.

In the case of `CNCCNC(=O)c1cc2c([nH]c3ccc(O)cc32)c(C(=O)c2c[nH]c3ccccc23)n1`, half-maximal inhibition in assay [1] (IC50) was put at 4.36 µM.

As for `O=C(c1c[nH]c2ccc(Br)cc12)c1nccc2c1[nH]c1ccccc12`, the results for the IC50 (in the assay with MCF7; in assay [1]; in the assay on PC-3) were 60.9 µM, above 100 µM and above 100 µM, respectively.

For the compound `COC(=O)c1cc2c([nH]c3ccc(O)cc32)c(C(=O)c2c[nH]c3ccccc23)n1`, in assay [1], the IC50 is 3.16 µM.

Take `CN(C)CCCNC(=O)c1cc2c([nH]c3ccccc32)c(C(=O)c2c[nH]c3ccccc23)n1`: the IC50 in assay [1] was 6.02 µM.

For the compound `O=C(c1c[nH]c2ccccc12)c1nccc2c1[nH]c1ccc(O)cc12`, the IC50 in the assay with MCF7 was 12.9 µM; in assay [1], 6.35 µM; with PC-3 it was 16.4 µM. In addition, the Activity in the assay on MDA-MB-231 [4] was 11.16%; with MDA-MB-231 [11], “Dose-dependent effect”; with MDA-MB-231 [12] it was 41%. Further, the inhibition – broadly, how much of the control response was suppressed – in [5] worked out at 10%; in assay [6], 9%; in assay [7] it was 11%; in assay [8] it was 11%; in assay [9], 8%. Further, in the assay on MDA-MB-231 [10], the outcome was Active.

Take `CN(C)CCCNC(=O)c1cc2c([nH]c3ccc(O)cc32)c(C(=O)c2c[nH]c3ccccc23)n1`: in [1], half-maximal inhibition (IC50) was put at 2.51 µM.

In [1], `CNCCNC(=O)c1cc2c([nH]c3ccccc32)c(C(=O)c2c[nH]c3ccccc23)n1` yielded an IC50 of 3.98 µM.

With `NCCCCNC(=O)c1cc2c([nH]c3ccccc32)c(C(=O)c2c[nH]c3ccccc23)n1`, the IC50 in [1] worked out at 3.04 µM.

In the case of `O=C(c1c[nH]c2ccc([N+](=O)[O-])cc12)c1nccc2c1[nH]c1ccccc12`, the IC50 in the assay on MCF7 is above 100 µM; in assay [1] it was above 100 µM; in the assay with PC-3, 38.8 µM.

As to `O=C(O)c1cc2c([nH]c3ccccc32)c(C(=O)c2c[nH]c3ccccc23)n1`, the IC50 in the assay with MCF7 stood at 23.4 µM; in [1], 24.8 µM; with PC-3, 16.9 µM. For the same compound, the Activity is 4.89% with MDA-MB-231 [4], “Dose-dependent effect” in the assay with MDA-MB-231 [11] and 17.68% with MDA-MB-231 [12]. Further, the result with MDA-MB-231 [10] was Active.

On to `NCCNC(=O)c1cc2c([nH]c3ccc(O)cc32)c(C(=O)c2c[nH]c3ccccc23)n1`, for which, in [1], it took 15.8 µM to reach half-maximal inhibition (IC50).

Compound `NCCCNC(=O)c1cc2c([nH]c3ccccc32)c(C(=O)c2c[nH]c3ccccc23)n1` had an IC50 in [1] of 2.48 µM.

As for `O=C(c1c[nH]c2ccc(Br)cc12)c1nccc2c1[nH]c1ccc(O)cc12`, the IC50 (with MCF7; in [1]; in the assay on PC-3) was above 100 µM throughout.
